ChEMBL document CHEMBL2417451, “Synthesis, antimicrobial and cytotoxic activities of some novel thiazole clubbed 1,3,4-oxadiazoles” (Eur J Med Chem, 2013)
Values after ≈ are worked out from the molar mass of the structure shown.

Assays:
[1] = tested on: Staphylococcus aureus; test: Antibacterial activity against Staphylococcus aureus MTCC 96 by conventional broth microdilution method; type: functional
Procedure, shortened: (§1)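 Tube broth microdilution. Compounds were diluted in DMSO from a 2000 μg/mL stock. The primary screen used 500, 250 and 200 μg/mL, and actives were retested at 100, 62.5, 50 and 25 μg/mL. Tubes were incubated overnight. MIC was the lowest concentration with no visible growth (at least 99% inhibition). Clear tubes were subcultured overnight at 37 °C.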

[2] = tested on: Aspergillus niger; test: Ratio of ketoconazole MIC to compound MIC for Aspergillus niger MTCC 282; type: functional
[3] = tested on: Pseudomonas aeruginosa; test: Antibacterial activity against Pseudomonas aeruginosa MTCC 1688 by conventional broth microdilution method; type: functional; procedure, shortened: as §1
[4] = tested on: Candida albicans; test: Antifungal activity against Candida albicans MTCC 227 by conventional broth microdilution method; type: functional; procedure, shortened: as §1
[5] = tested on: Candida albicans; test: Ratio of ketoconazole MIC to compound MIC for Candida albicans MTCC 227; type: functional
[6] = tested on: HeLa; test: Cytotoxicity against human HeLa cells after 24 hrs by MTT assay; type: cell-based
Procedure, shortened: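 HeLa cells were grown in MEM with 10% FBS, 1% glutamine and gentamicin under humidified 5% CO2. 1.0 × 10^4 cells were exposed to 1–100 μM compound (0.1% DMSO in medium) for 24 h at 37 °C. MTT at 1 mg/mL was added for 5 h at 37 °C, formazan was dissolved in DMSO, and A540 was read. Run in triplicate; IC50 reported.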

[7] = tested on: Aspergillus niger; test: Antifungal activity against Aspergillus niger MTCC 282 by conventional broth microdilution method; type: functional; procedure, shortened: as §1
[8] = tested on: Aspergillus clavatus; test: Antifungal activity against Aspergillus clavatus MTCC 1323 by conventional broth microdilution method; type: functional; procedure, shortened: as §1
[9] = tested on: Escherichia coli; test: Antibacterial activity against Escherichia coli MTCC 443 by conventional broth microdilution method; type: functional; procedure, shortened: as §1
[10] = tested on: Streptococcus pyogenes; test: Antibacterial activity against Streptococcus pyogenes MTCC 442 by conventional broth microdilution method; type: functional; procedure, shortened: as §1
[11] = tested on: Escherichia coli; test: Ratio of chloramphenicol MIC to compound MIC for Escherichia coli MTCC 443; type: functional
[12] = tested on: Staphylococcus aureus; test: Ratio of chloramphenicol MIC to compound MIC for Staphylococcus aureus MTCC 96; type: functional
[13] = tested on: Pseudomonas aeruginosa; test: Ratio of chloramphenicol MIC to compound MIC for Pseudomonas aeruginosa MTCC 1688; type: functional
[14] = tested on: Streptococcus pyogenes; test: Ratio of chloramphenicol MIC to compound MIC for Streptococcus pyogenes MTCC 442; type: functional

Structure (SMILES) | MIC [1] | MIC [3] | MIC [4] | MIC [7] | MIC [8] | MIC [9] | MIC [10] | Ratio [2] | Ratio [5] | IC50 [6] | Ratio [11] | Ratio [12] | Ratio [13] | Ratio [14]
CC(=O)Nc1nc(C)c(-c2nn(CNc3cccc(C)c3)c(=S)o2)s1 | 500 µg/mL (≈ 1330 µM) | 500 µg/mL (≈ 1330 µM) | 500 µg/mL (≈ 1330 µM) | 500 µg/mL (≈ 1330 µM) | 500 µg/mL (≈ 1330 µM) | 250 µg/mL (≈ 666 µM) | 500 µg/mL (≈ 1330 µM) |  |  |  |  |  |  | 
CC(=O)Nc1nc(C)c(-c2nn(CNc3ccc(C)cc3)c(=S)o2)s1 | 500 µg/mL (≈ 1330 µM) | > 1000 µg/mL | 500 µg/mL (≈ 1330 µM) | 250 µg/mL (≈ 666 µM) | 250 µg/mL (≈ 666 µM) | 500 µg/mL (≈ 1330 µM) | > 1000 µg/mL |  |  |  |  |  |  | 
COc1ccccc1NCn1nc(-c2sc(NC(C)=O)nc2C)oc1=S | 500 µg/mL (≈ 1280 µM) | 250 µg/mL (≈ 639 µM) | 500 µg/mL (≈ 1280 µM) | 250 µg/mL (≈ 639 µM) | 250 µg/mL (≈ 639 µM) | 500 µg/mL (≈ 1280 µM) | > 1000 µg/mL |  |  |  |  |  |  | 
COc1cccc(NCn2nc(-c3sc(NC(C)=O)nc3C)oc2=S)c1 | > 1000 µg/mL | 500 µg/mL (≈ 1280 µM) | 250 µg/mL (≈ 639 µM) | 100 µg/mL (≈ 255 µM) | 500 µg/mL (≈ 1280 µM) | 500 µg/mL (≈ 1280 µM) | 500 µg/mL (≈ 1280 µM) |  |  |  |  |  |  | 
O=C(N[C@H](CO)[C@H](O)c1ccc([N+](=O)[O-])cc1)C(Cl)Cl [CHLORAMPHENICOL] | 50 µg/mL (≈ 155 µM) | 50 µg/mL (≈ 155 µM) |  |  |  | 50 µg/mL (≈ 155 µM) | 50 µg/mL (≈ 155 µM) |  |  |  |  |  |  | 
CC(=O)N1CCN(c2ccc(OCC3COC(Cn4ccnc4)(c4ccc(Cl)cc4Cl)O3)cc2)CC1 (stereo unspecified) [KETOCONAZOLE] |  |  | 50 µg/mL (≈ 94.1 µM) | 50 µg/mL (≈ 94.1 µM) | 50 µg/mL (≈ 94.1 µM) |  |  |  |  |  |  |  |  | 

Further lines, with some results ahead:

MIC [1] | MIC [3] | MIC [4] | MIC [7] | MIC [8] | MIC [9] | MIC [10] | Structure (SMILES) | Ratio [2] | Ratio [5] | IC50 [6] | Ratio [11] | Ratio [12] | Ratio [13] | Ratio [14]
500 µg/mL (≈ 1280 µM) | 500 µg/mL (≈ 1280 µM) | 25 µg/mL (≈ 63.9 µM) | 25 µg/mL (≈ 63.9 µM) | 62.5 µg/mL (≈ 160 µM) | 500 µg/mL (≈ 1280 µM) | > 1000 µg/mL | COc1ccc(NCn2nc(-c3sc(NC(C)=O)nc3C)oc2=S)cc1 | 2 | 2 | 98.6 µM |  |  |  | 
100 µg/mL (≈ 246 µM) | 250 µg/mL (≈ 615 µM) | 250 µg/mL (≈ 615 µM) | 500 µg/mL (≈ 1230 µM) | 500 µg/mL (≈ 1230 µM) | 500 µg/mL (≈ 1230 µM) | 250 µg/mL (≈ 615 µM) | CC(=O)Nc1nc(C)c(-c2nn(CNc3ccccc3[N+](=O)[O-])c(=S)o2)s1 |  |  |  |  |  |  | 
50 µg/mL (≈ 123 µM) | 50 µg/mL (≈ 123 µM) | 500 µg/mL (≈ 1230 µM) | 100 µg/mL (≈ 246 µM) | 250 µg/mL (≈ 615 µM) | 50 µg/mL (≈ 123 µM) | 100 µg/mL (≈ 246 µM) | CC(=O)Nc1nc(C)c(-c2nn(CNc3cccc([N+](=O)[O-])c3)c(=S)o2)s1 |  |  | > 100 µM |  |  |  | 
25 µg/mL (≈ 61.5 µM) | 12.5 µg/mL (≈ 30.8 µM) | 500 µg/mL (≈ 1230 µM) | 250 µg/mL (≈ 615 µM) | 100 µg/mL (≈ 246 µM) | 12.5 µg/mL (≈ 30.8 µM) | 25 µg/mL (≈ 61.5 µM) | CC(=O)Nc1nc(C)c(-c2nn(CNc3ccc([N+](=O)[O-])cc3)c(=S)o2)s1 |  |  | 96.5 µM | 4 | 2 | 4 | 2
500 µg/mL (≈ 1330 µM) | 100 µg/mL (≈ 266 µM) | 500 µg/mL (≈ 1330 µM) | 500 µg/mL (≈ 1330 µM) | 250 µg/mL (≈ 666 µM) | 250 µg/mL (≈ 666 µM) | 250 µg/mL (≈ 666 µM) | CC(=O)Nc1nc(C)c(-c2nn(CNc3ccccc3C)c(=S)o2)s1 |  |  |  |  |  |  | 
250 µg/mL (≈ 659 µM) | 500 µg/mL (≈ 1320 µM) | 500 µg/mL (≈ 1320 µM) | > 1000 µg/mL | 500 µg/mL (≈ 1320 µM) | 250 µg/mL (≈ 659 µM) | 100 µg/mL (≈ 264 µM) | CC(=O)Nc1nc(C)c(-c2nn(CNc3ccccc3F)c(=S)o2)s1 |  |  |  |  |  |  | 
50 µg/mL (≈ 132 µM) | 50 µg/mL (≈ 132 µM) | 500 µg/mL (≈ 1320 µM) | 500 µg/mL (≈ 1320 µM) | > 1000 µg/mL | 50 µg/mL (≈ 132 µM) | 100 µg/mL (≈ 264 µM) | CC(=O)Nc1nc(C)c(-c2nn(CNc3cccc(F)c3)c(=S)o2)s1 |  |  | > 100 µM |  |  |  | 
12.5 µg/mL (≈ 32.9 µM) | 12.5 µg/mL (≈ 32.9 µM) | 500 µg/mL (≈ 1320 µM) | 500 µg/mL (≈ 1320 µM) | > 1000 µg/mL | 12.5 µg/mL (≈ 32.9 µM) | 25 µg/mL (≈ 65.9 µM) | CC(=O)Nc1nc(C)c(-c2nn(CNc3ccc(F)cc3)c(=S)o2)s1 |  |  | > 100 µM | 4 | 4 | 4 | 2
